Experimental data published in publication PMC8682764 (Nucleic Acids Research, 2021).
Where a SMILES comes first, the peptide text is derived from it. Bridges are numbered along the chain shown (N, C = ends). [ ]: non-standard residue; d: D form. The star is where a group is joined. d(αMeK) = C[C@@](N)(CCCCN)C(=O)O; dPhg = N[C@@H](C(=O)O)c1ccccc1; Isobutyryl = CC(C)C(=O)*; Abu = CC[C@H](N)C(=O)O

What was measured:
[1] = system: WDR5 in LANA/MLL1 complex; experiment: Co-precipitation of ASH2L, RbBP5, WDR5 or MLL1-SET with MBP-LANAΔ33–888; assay type: binding; conditions: co-precipitation with MBP-LANAΔ33–888, immunoblot
[2] = system: WDR5 WIN binding pocket / MLL1-WDR5 interaction; conditions: cited from earlier work
[3] = system: WDR5 / MBP-LANAΔ33–888 interaction; experiment: Co-precipitation of WDR5 with MBP-LANAΔ33–888; assay type: binding; conditions: co-precipitation with MBP-LANAΔ33–888, Coomassie blue detection
MLL1 = experiment: Co-IP of GFP-LANA regions with MLL1; assay type: binding; conditions: co-IP after expression in 293T cells, anti-Flag
Procedure, shortened: (§1)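 Incubated overnight at 4°C with anti-Flag M2 (2 μg) agarose beads. Beads washed 3–6 times in lysis buffer and eluted in SDS buffer. Proteins resolved by SDS-PAGE and detected by western blot.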

WDR5 = experiment: Co-IP of GFP-LANA regions with Flag-WDR5; assay type: binding; conditions: co-IP after expression in 293T cells, anti-Flag
Procedure, shortened: as §1

Molecule | exclusion of WDR5 from LANA/MLL1 complex [1] | MLL1-WDR5 interaction inhibition [2] | effect on WDR5-LANA interaction [3] | interaction with MLL1 (MLL1) | interaction with WDR5 (WDR5)
CC[C@@H]1NC(=O)[C@H](CCCN=C(N)N)NC(=O)[C@](C)(NC(=O)C(C)C)CCCCNC(=O)[C@@H](c2ccccc2)NC1=O [MM-401] (Isobutyryl-[d(αMeK)]R[Abu][dPhg]; lactam 1-C) | excluded nearly all WDR5 from the LANA/MLL1 complex | occupies the WDR5 WIN binding pocket and thereby inhibits MLL1-WDR5 interaction | blocked the interaction of WDR5 with LANA |  | 
LANA 779–1049: GFP-LANA fragment 779–1049 (protein, left off: GFP, end not stated, kept) QEQELEEQEQELEEQEQELEEQEQELEEQEQELEEQEQELEEQEQELEEQEQELEEQEQELEEQEVEEQEQEVEEQEQEQEEQELEEVEEQEQEQEEQEEQELEEVEEQEEQELEEVEEQEEQELEEVEEQEQQELEEVEEQEQQGVEQQEQETVEEPIILHGSSSEDEMEVDYPVVSTHEQIASSPPGDNTPDDDPQPGPSREYRYVLRTSPPHRPGVRMRRVPVTHPKKPHPRYQQPPVPYRQIDDCPAKARPQHIFYRRFLGKDGRRD |  |  |  | did not | interacted with LANA 779–1049
